Measurements as given in publication PMC4657471 (Pest Management Science, 2014).
Where two headings read alike, the source gives them in different places.

How the values were obtained:
[1] = system: endogenously expressed insect nAChRs; assay: Whole-cell voltage clamp electrophysiology on isolated neurons; type: cell-based, Spodoptera frugiperda; details: for relative agonist efficacy: relative to the amplitude elicited by 1 mM of acetylcholine, holding potential −70 mV
[2] = system: rat; assay: Acute dermal toxicity; type: in vivo; details: technical flupyradifurone
[3] = system: rat; assay: Acute inhalation toxicity; type: in vivo; details: technical flupyradifurone
[4] = Skin irritation; details: technical flupyradifurone
[5] = Eye irritation; details: technical flupyradifurone
[6] = Mutagenicity; details: technical flupyradifurone
[7] = Carcinogenicity; details: technical flupyradifurone
[8] = Reproductive and developmental toxicity; details: technical flupyradifurone
[9] = Fish acute toxicity; details: rainbow trout, in vivo
[10] = Aquatic invertebrate acute toxicity; details: Daphnia, in vivo
[11] = Aquatic plant toxicity; details: algae, in vivo
[12] = system: Earthworm (Eisenia); assay: Earthworm 14 day toxicity; type: in vivo
[13] = system: Honey bee; assay: Honey bee acute contact toxicity; type: in vivo; details: technical flupyradifurone
[14] = system: Honey bee; assay: Honey bee acute oral toxicity; type: in vivo; details: technical flupyradifurone
[15] = system: Honey bee; assay: Honey bee foliage residue test; type: in vivo; details: at 205 g ha^−1
[16] = system: Honey bee; assay: Honey bee long-term field studies in oilseed rape; type: in vivo; details: 205 g AI ha^−1 in oilseed rape, full bloom and bees actively foraging
[17] = system: Bumblebee; assay: Bumblebee acute contact toxicity; type: in vivo; details: technical flupyradifurone
[18] = system: Bemisia tabaci; assay: Whitefly adult leaf-dip bioassay; type: in vivo; details: for mortality at 16 µg/mL: Bemisia tabaci
In short: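 Adult B. tabaci, including neonicotinoid-resistant biotype B (Unai, Brazil, 2009). Cotton leaf discs (3.5 cm) were dipped 5 s in solutions made up in 0.02% Triton X-100, with diluent alone for controls. Discs were air-dried and laid on 12 g L−1 agar under ventilated lids. Three replicates per concentration, 20–30 females each, held at 22–24 °C; adult mortality scored after 72 h.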

[19] = system: Myzus persicae; assay: Speed of action: suppression of aphid honeydew excretion on oilseed rape; type: in vivo; details: SL200, 75 g AI ha^−1 foliar on oilseed rape
In short: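 Susceptible M. persicae (strain NS): 100 aphids per plant on the abaxial leaf side of […] oilseed rape (six leaves). Sprayed 50 cm above the canopy with a track sprayer at 75 g AI ha−1 SL200 in 300 L ha−1 water; water controls; two replicates; 22 °C, 60–70% RH. Filter papers under the leaves were changed every 30 min up to 240 min and stained with ninhydrin; honeydew spot area was expressed as suppression relative to preapplication.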

[20] = system: lettuce aphids (Nasonovia ribisnigri); assay: Field trials against lettuce aphids; type: in vivo; details: seven lettuce field trials, foliar spray, rate g ha^−1: flupyradifurone 125, pymetrozine 200, thiacloprid 96, spirotetramat 75; for Efficacy (%) 6–10 DAA: 6–10 days after application; for Efficacy (%) 13–15 DAA: 13–15 days after application
In short: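 Seven lettuce field trials in the EU maritime zone, each including commercial formulated standard insecticides for comparison. Treatments were replicated 3–4 times per trial, with aphid infestations above economic threshold levels. Efficacy was assessed at various intervals after spraying by scoring surviving aphids.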

[21] = system: B. tabaci CYP6CM1; assay: Metabolism of insecticides by recombinant CYP6CM1 microsomes; type: in vitro ADME, Bemisia tabaci; details: 20 µM insecticide; 4 h at 30 °C; NADPH-regenerating system; UPLC-MS
In short: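 B. tabaci CYP6CM1 and Drosophila NADPH CPR were baculovirus-expressed in Sf9 cells and run as microsomes (0.2 mg mL−1 total protein) in 0.1 M K-phosphate. Regenerating system: 1.3 mM NADP+, 3.3 mM glucose-6-phosphate, 3.3 mM MgCl2, 0.4 U mL−1 G6PDH. Insecticide 20 µM, 30 °C, 4 h, triplicates, no-NADPH control. Quenched with acetonitrile (50% final), centrifuged, parent loss measured by UPLC–MS/MS in positive ion mode.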

[22] = system: tomato plants (Solanum lycopersicum L.); assay: Plant uptake and translocation by phosphor imaging; details: [14C]-labelled, SL200; tomato plants harvested 1 day after soil drench
In short: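 Test compound was [pyridinylmethyl-14C]-labelled in SL200 and drenched at 24 mg AI plant−1 onto 21-day-old tomato in 5 L pots of sandy loam at 80–90% water-holding capacity. Plants were kept at 21/16 °C day/night with 14 h light and 60–70% RH. Shoots were cut at the soil surface, pressed, dried 24 h at 50 °C and exposed 6 days to phosphor imaging plates.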

## O=C1C=C(N(Cc2ccc(Cl)nc2)CC(F)F)CO1 [Flupyradifurone, 4-{[(6-Chloropyridine-3-yl)methyl] (2,2-difluoroethyl)amino}furan-2 (5H)-one]
[1]; isolated S. frugiperda neurons
  type of action on nAChRs: partial agonist
[1]
  relative agonist efficacy: 0.56
[2]
  Acute dermal toxicity, rat LD50: >2000 mg kg^−1 body weight
[3]
  Acute inhalation toxicity, rat LC50: >4671 mg m^−3
[4]
  Skin irritation: Non-irritant
[5]
  Eye irritation: Non-irritant
[6]
  Mutagenicity: Not a mutagen
[7]
  Carcinogenicity: Not a carcinogen
[8]
  Reproductive and developmental toxicity: No concern
[9]
  LC50: > 74.2 µg/mL
[10]
  EC50: > 77.6 µg/mL
[11]
  EC50: > 80 µg/mL
[12]
  Earthworm (Eisenia) 14 day LC50: 193 mg kg^−1 dry weight soil
[13]
  Honey bee acute contact LD50: >100 µg bee^−1
[14]
  Honey bee acute oral LD50: 1200 ng bee^−1
[15]
  Honey bee foliage residue: No effects at 205 g ha^−1
[16]
  Honey bee long-term field studies: No adverse effects
[17]
  Bumblebee acute contact LD50: >100 µg bee^−1
[18]; read-out: adult mortality
  mortality at 16 µg/mL: 50%
[18]; read-out: nymph mortality
  mortality at 16 µg/mL: 100%
[19]; aphids on abaxial leaf side
  time to feeding (honeydew excretion) stop after spray application: ≤ 2 h
[19]; data not shown
  aphid mortality two days after application: all aphids were dead
[20]
  Efficacy (%) 6–10 DAA: 96%
  Efficacy (%) 13–15 DAA: 83%
[21]
  degradation of parent compound by CYP6CM1 microsomes: not depleted at all
[22]
  root uptake and distribution after drench application: fast root uptake

## O=[N+]([O-])NC1=NCCN1Cc1ccc(Cl)nc1 [Imidacloprid, imidacloprid, reference compound]
[1]
  relative agonist efficacy: 0.15
[18]; B. tabaci B-type strain (Unai, Brazil), concentrations of 1000 mg L^−1
  response of adult females: do not respond at all
[21]
  degradation of parent compound by CYP6CM1 microsomes: 23 ± 1%

## CC1=NNC(=O)N(/N=C/c2cccnc2)C1 [Pymetrozine, pymetrozine]
[20]
  Efficacy (%) 6–10 DAA: 79%
  Efficacy (%) 13–15 DAA: 57%
[21]
  degradation of parent compound by CYP6CM1 microsomes: 70 ± 6%

## CCOC(=O)OC1=C(c2cc(C)ccc2C)C(=O)N[C@]12CC[C@@H](OC)CC2 [Spirotetramat, spirotetramat]
[20]
  Efficacy (%) 6–10 DAA: 90%
  Efficacy (%) 13–15 DAA: 98%
[21]
  degradation of parent compound by CYP6CM1 microsomes: not depleted at all

## N#C/N=C1\SCCN1Cc1ccc(Cl)nc1 [Thiacloprid, thiacloprid]
[20]
  Efficacy (%) 6–10 DAA: 88%
  Efficacy (%) 13–15 DAA: 72%

## CC(c1ccc(C(F)(F)F)nc1)S(C)(=O)=NC#N (centres unmarked) [sulfoxaflor]
[21]
  degradation of parent compound by CYP6CM1 microsomes: not depleted at all
